# Columns and labels:
# [1] = substrate: COc1c(C)c2c(c(O)c1C/C=C(\C)CCC(=O)O)C(=O)OC2; settings: Cryptococcus neoformans; 0.078 uM
# [2] = compound: COc1ccccc1-c1nnc(SC2=CS(=O)(=O)c3ccccc32)o1; test: (§1) Inhibition of recombinant Cryptococcus neoformans His-tagged IMPDH expressed in Escherichia coli BL21 (DE3) at 10 uM assessed as Kcat for substrate using NAD as fixed substrate at 700 uM and IMP as second substrate with varying concentrations of 25 to 800 uM (reference value: 21.5 /s)
# Procedure, shortened: (§2)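 Recombinant C. neoformans IMPDH, 100 nM final, reaction started by adding enzyme. NADH production monitored at 340 nm. Inhibitor series ran from 20 to 0.31 µM; MPA tested at 312 to 39 nM. Km and Vmax fitted to the Michaelis–Menten equation; inhibition type taken from shifts in Km and Vmax.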
# [3] = compound: O=S1(=O)C=C(Sc2nnc(-c3ccccc3)o2)c2ccccc21; test: as §1
# Procedure, shortened: as §2
# [4] = substrate: COc1c(C)c2c(c(O)c1C/C=C(\C)CCC(=O)O)C(=O)OC2; settings: Cryptococcus neoformans; 0.039 uM
# [5] = substrate: COc1c(C)c2c(c(O)c1C/C=C(\C)CCC(=O)O)C(=O)OC2; settings: Cryptococcus neoformans; 0.078 uM; remark: listed apart in the source
# [6] = compound: COc1ccccc1-c1nnc(SC2=CS(=O)(=O)c3ccccc32)o1; test: (§3) Inhibition of recombinant Cryptococcus neoformans His-tagged IMPDH expressed in Escherichia coli BL21 (DE3) at 10 uM assessed as Vmax for substrate using NAD as fixed substrate at 700 uM and IMP as second substrate with varying concentrations of 25 to 800 uM (reference value: 1.5 microM/min)
# Procedure, shortened: as §2
# [7] = compound: O=S1(=O)C=C(Sc2nnc(-c3ccccc3)o2)c2ccccc21; test: as §3
# Procedure, shortened: as §2
# [8] = substrate: COc1c(C)c2c(c(O)c1C/C=C(\C)CCC(=O)O)C(=O)OC2; settings: Cryptococcus neoformans; 0.156 uM
# [9] = substrate: COc1c(C)c2c(c(O)c1C/C=C(\C)CCC(=O)O)C(=O)OC2; settings: Cryptococcus neoformans; 0.078 uM; remark: listed apart in the source
# [10] = compound: COc1ccccc1-c1nnc(SC2=CS(=O)(=O)c3ccccc32)o1; test: (§4) Inhibition of recombinant Cryptococcus neoformans His-tagged IMPDH expressed in Escherichia coli BL21 (DE3) at 2.5 uM assessed as Kcat for substrate using NAD as fixed substrate at 700 uM and IMP as second substrate with varying concentrations of 25 to 800 uM (reference value: 21.5 /s)
# Procedure, shortened: as §2
# [11] = compound: O=S1(=O)C=C(Sc2nnc(-c3ccccc3)o2)c2ccccc21; test: as §4
# Procedure, shortened: as §2
# [12] = substrate: COc1c(C)c2c(c(O)c1C/C=C(\C)CCC(=O)O)C(=O)OC2; settings: Cryptococcus neoformans; 0.078 uM; remark: listed apart in the source
# [13] = substrate: COc1c(C)c2c(c(O)c1C/C=C(\C)CCC(=O)O)C(=O)OC2; settings: Cryptococcus neoformans; 0.156 uM; remark: listed apart in the source
# [14] = substrate: COc1c(C)c2c(c(O)c1C/C=C(\C)CCC(=O)O)C(=O)OC2; settings: Cryptococcus neoformans; 0.156 uM; remark: listed apart in the source
# [15] = substrate: COc1c(C)c2c(c(O)c1C/C=C(\C)CCC(=O)O)C(=O)OC2; settings: Cryptococcus neoformans; 0.039 uM; remark: listed apart in the source
# [16] = compound: COc1ccccc1-c1nnc(SC2=CS(=O)(=O)c3ccccc32)o1; test: (§5) Inhibition of recombinant Cryptococcus neoformans His-tagged IMPDH expressed in Escherichia coli BL21 (DE3) at 2.5 uM assessed as Vmax for substrate using NAD as fixed substrate at 700 uM and IMP as second substrate with varying concentrations of 25 to 800 uM (reference value: 1.5 microM/min)
# Procedure, shortened: as §2
# [17] = compound: O=S1(=O)C=C(Sc2nnc(-c3ccccc3)o2)c2ccccc21; test: as §5
# Procedure, shortened: as §2
# [18] = compound: COc1ccccc1-c1nnc(SC2=CS(=O)(=O)c3ccccc32)o1; test: (§6) Inhibition of recombinant Cryptococcus neoformans His-tagged IMPDH expressed in Escherichia coli BL21 (DE3) at 10 uM assessed as Vmax for substrate using IMP as fixed substrate at 500 uM and NAD as second substrate with varying concentrations of 31.25 to 1300 uM (reference value: 1.5 microM/min)
# Procedure, shortened: as §2
# [19] = compound: O=S1(=O)C=C(Sc2nnc(-c3ccccc3)o2)c2ccccc21; test: as §6
# Procedure, shortened: as §2
# [20] = compound: O=S1(=O)C=C(Sc2nnc(-c3ccccc3)o2)c2ccccc21; test: Inhibition of recombinant Cryptococcus neoformans His-tagged IMPDH expressed in Escherichia coli BL21 (DE3) at 0.3 uM assessed as Kcat for substrate using IMP as fixed substrate at 500 uM and NAD as second substrate with varying concentrations of 31.25 to 1300 uM (reference value: 1.5 /s)
# [21] = compound: COc1ccccc1-c1nnc(SC2=CS(=O)(=O)c3ccccc32)o1; test: (§7) Inhibition of recombinant Cryptococcus neoformans His-tagged IMPDH expressed in Escherichia coli BL21 (DE3) at 0.3 uM assessed as Km for substrate using NAD as fixed substrate at 700 uM and IMP as second substrate with varying concentrations of 25 to 800 uM (reference value: 257.5 +/- 23 microM)
# Procedure, shortened: as §2
# [22] = compound: O=S1(=O)C=C(Sc2nnc(-c3ccccc3)o2)c2ccccc21; test: as §7
# Procedure, shortened: as §2
# [23] = compound: COc1ccccc1-c1nnc(SC2=CS(=O)(=O)c3ccccc32)o1; test: (§8) Inhibition of recombinant Cryptococcus neoformans His-tagged IMPDH expressed in Escherichia coli BL21 (DE3) at 2.5 uM assessed as Km for substrate using IMP as fixed substrate at 500 uM and NAD as second substrate with varying concentrations of 31.25 to 1300 uM (reference value: 257.5 +/- 23 microM)
# Procedure, shortened: as §2
# [24] = compound: O=S1(=O)C=C(Sc2nnc(-c3ccccc3)o2)c2ccccc21; test: as §8
# Procedure, shortened: as §2
# [25] = compound: COc1ccccc1-c1nnc(SC2=CS(=O)(=O)c3ccccc32)o1; test: (§9) Inhibition of recombinant Cryptococcus neoformans His-tagged IMPDH expressed in Escherichia coli BL21 (DE3) at 0.3 uM assessed as Vmax for substrate using NAD as fixed substrate at 700 uM and IMP as second substrate with varying concentrations of 25 to 800 uM (reference value: 1.5 microM/min)
# Procedure, shortened: as §2
# [26] = compound: O=S1(=O)C=C(Sc2nnc(-c3ccccc3)o2)c2ccccc21; test: as §9
# Procedure, shortened: as §2
# [27] = compound: COc1ccccc1-c1nnc(SC2=CS(=O)(=O)c3ccccc32)o1; test: Inhibition of recombinant Cryptococcus neoformans His-tagged IMPDH expressed in Escherichia coli BL21 (DE3) at 2.5 uM assessed as Kcat for substrate using IMP as fixed substrate at 500 uM and NAD as second substrate with varying concentrations of 31.25 to 1300 uM (reference value: 21.5 /s)
# Procedure, shortened: as §2
protein,measurement,setting,value
"Inosine-5'-monophosphate dehydrogenase (Cryptococcus neoformans var. neoformans serotype D (strain JEC21 /ATCC MYA-565) (Filobasidiella neoformans)), Q5KP44 (protein) MADTNPNAPPRSDSLLNPADALKYLEEYPRGDGLSLQELMDSRKNGGLTYNDFLVLPGHISFPASDVSLQSRATKNIVLNTPFLSSPMDTVTEDRMAIALALHGGLGIIHHNCSAEEQAAMVRRVKKYENGFITDPLCLGPDATVGDVLEIKAKFGFCGVPITETGAPNSKLLGIVTGRDVQFQDAETPIKSVMTTEVVTGSSPITLEKANSLLRETKKGKLPIVDSNGHLVSLVARSDLLKNQNYPYASKVPESKQLYCGAAIGTRPGDKDRLKLLAEAGLDVVVLDSSQGDSVYQIEFIKWIKQTYPKIEIIAGNVVTREQAAQLIAAGADGLRIGMGSGSICITQEVMAVGRPQGTAVYAVAEFASRFGIPCIADGGIGNIGHIAKALALGASAVMMGGLLAGTTESPGEYFYHEGKRVKVYRGMGSIEAMEHTQRGSASGKRSILNLDNAATARYFSEADAVKVAQGVSGDVADKGSINKFVPYLFTGLQHSFQDAGVKSVSELHSCARSGSLRFELRTASAQLEGGVHGLNSYTKRLFA",Vmax,[1],0.6 µM/min
same,kcat,[2],0.7 s⁻¹
same,kcat,[3],0.6 s⁻¹
same,kcat,[4],1.1 s⁻¹
same,Vmax,[5],0.6 µM/min
same,Vmax,[6],0.7 µM/min
same,Vmax,[7],0.6 µM/min
same,Vmax,[8],0.26 µM/min
same,Km,[9],137 µM
same,kcat,[10],1 s⁻¹
same,kcat,[11],0.9 s⁻¹
same,Km,[12],53 µM
same,kcat,[13],0.3 s⁻¹
same,Km,[14],37 µM
same,Vmax,[15],1.1 µM/min
same,Vmax,[16],1 µM/min
same,Vmax,[17],0.9 µM/min
same,Vmax,[18],1 µM/min
same,Vmax,[19],1 µM/min
same,kcat,[20],1.5 s⁻¹
same,Km,[21],93 µM
same,Km,[22],92.5 µM
same,Km,[23],358 µM
same,Km,[24],336 µM
same,Vmax,[25],1.4 µM/min
same,Vmax,[26],1.1 µM/min
same,kcat,[27],1.5 s⁻¹

# Reference: ChEMBL document CHEMBL4265991
